# Assay results from PubChem BioAssay AID504509 (Southern Research Specialized Biocontainment Screening …, 2011).
# The source made the active and inactive calls.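 Rule for the calls: active = cell viability under 70% at any tested concentration, a measure not printed in our tables; inactive = the rest.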
# System: HEp-2 viability, luminescence, cytotoxicity counter-screen
# Assay: HEp-2 cell cytotoxicity, dose response, cytotoxicity control for RSV inhibitor project, HEp-2 cells, synthesized compounds, set 6 (AID 504509)
# Procedure, shortened: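 Test system: uninfected HEp-2 human cells, cytotoxicity counter-screen; quantity: 10,595 HEp-2 cells per well; timing: compound exposure of 6 days at 37 °C; measured by: CellTiter-Glo luminescence reporting cellular ATP; read-out basis: CC50 from % viability versus untreated-cell median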
row,Structure (SMILES),CC50
1,COc1ccccc1CNC(=O)C1CCN(S(=O)(=O)c2cccc3cccnc23)CC1,> 50 µM (inactive)
2,Cc1ccc(C)c(NC(=O)[C@@H]2CCCN2S(=O)(=O)c2cccc3cccnc23)c1,50.4 µM
3,Cc1ccc(C(F)(F)F)cc1NC(=O)[C@@H]1CCCN1S(=O)(=O)c1cccc2cccnc12,6.92 µM
4,COc1ccccc1CNC(=O)C1CCN(Cc2cccc3nonc23)CC1,> 50 µM (inactive)
5,COc1ccccc1CNC(=O)[C@@H]1CCCN1S(=O)(=O)c1cccc2cccnc12,> 50 µM (inactive)
6,O=C(O)C1CC=CCC1C(=O)Nc1ccc(S(=O)(=O)N2CCCc3ccccc32)cc1 (configuration not stated),33 µM
7,COc1ccccc1NCC(=O)Nc1cc(S(=O)(=O)N2CCOCC2)ccc1N1CCOCC1,> 50 µM (inactive)
8,COc1ccccc1CNC(=O)C1CCN(S(=O)(=O)c2cccc3nonc23)CC1,> 50 µM (inactive)
9,Cc1ccc(C(C)(C)C)cc1NC(=O)[C@@H]1CCCN1S(=O)(=O)c1cccc2cccnc12,7.18 µM
10,Cc1cccc(C)c1NC(=O)[C@@H]1CCCN1S(=O)(=O)c1cccc2cccnc12,> 50 µM (inactive)
11,Cc1ccc(C(C)C)cc1NC(=O)[C@@H]1CCCN1S(=O)(=O)c1cccc2cccnc12,8.26 µM
12,COc1ccccc1CNC(=O)C1CCN(S(=O)(=O)c2ccccc2)CC1,> 50 µM (inactive)
13,Cc1ccc(Cl)c(NC(=O)[C@@H]2CCCN2S(=O)(=O)c2cccc3cccnc23)c1,9.83 µM
14,COc1cccc(CNC(=O)C2CCN(S(=O)(=O)c3cccc4nonc34)CC2)c1,> 50 µM (inactive)
15,Cc1ccc(Cl)cc1NC(=O)[C@@H]1CCCN1S(=O)(=O)c1cccc2cccnc12,9.59 µM
16,COCCNC(=O)c1ccc(Cn2c(=O)c3ccccc3n(Cc3ccc(C)cc3)c2=O)cc1,> 50 µM (inactive)
17,COCCCNC(=O)c1ccc(Cn2c(=O)c3ccccc3n(Cc3ccccc3)c2=O)cc1,> 50 µM (inactive)
